Laboratory results as given in ChEMBL document CHEMBL3808334, “Synthesis and in vitro evaluation of novel triazine analogues as anticancer agents and their interaction studies with bovine serum albumin” (Eur J Med Chem, 2016).

How the values were obtained:
Format in all cases: functional
[1] = Growth inhibition of human BT549 cells assessed as cell growth at 10^-7 M incubated for 48 hrs by sulforhodamine B assay; conditions: BT-549, 48 h, read-out: Activity
Outline: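 Five-dose assay: five concentrations from 10-fold or ½-log serial dilutions. Cells are plated at 5,000–40,000 per well according to doubling time, grown 24 h, then exposed 48 h at 37 °C, 5% CO₂. Fixed with cold 50% TCA (final addition) for 60 min at 4 °C and stained with 0.4% SRB in 1% acetic acid. Bound dye is solubilized in 10 mM Tris base and read at 515 nm. GI₅₀ is where [(Ti−Tz)/(C−Tz)]×100 = 50, with a time-zero plate as Tz.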

HT-29 = assay: Growth inhibition of human HT-29 cells assessed as cell growth at 10^-4 M incubated for 48 hrs by sulforhodamine B assay; conditions: HT-29, 48 h, read-out: Activity
[2] = Growth inhibition of human DU145 cells assessed as cell growth at 10 uM incubated for 48 hrs by sulforhodamine B assay; conditions: DU-145, 48 h, read-out: Activity
Outline: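 Primary screen at one dose (10 µM) across 60 human cancer cell lines. Readout was growth percent relative to untreated control and time-zero.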

[3] = Growth inhibition of human PC3 cells assessed as cell growth at 10^-7 M incubated for 48 hrs by sulforhodamine B assay; conditions: PC-3, 48 h, read-out: Activity
[4] = Growth inhibition of human OVCAR5 cells assessed as cell growth at 10^-4 M incubated for 48 hrs by sulforhodamine B assay; conditions: OVCAR-5, 48 h, read-out: Activity
[5] = Growth inhibition of human TK10 cells assessed as cell growth at 10^-8 M incubated for 48 hrs by sulforhodamine B assay; conditions: TK-10, 48 h, read-out: Activity
[6] = Growth inhibition of human OVCAR3 cells assessed as cell growth at 10 uM incubated for 48 hrs by sulforhodamine B assay; conditions: OVCAR-3, 48 h, read-out: Activity
[7] = Growth inhibition of human HCC2998 cells assessed as cell growth at 10^-7 M incubated for 48 hrs by sulforhodamine B assay; conditions: HCC 2998, 48 h, read-out: Activity
Outline: (§1)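 Cells seeded at 5,000–40,000/well according to doubling time and preincubated 24 h at 37 °C, 5% CO2. Time-zero plates were TCA-fixed. DMSO concentrate was diluted in medium with 50 µg/ml gentamicin to give five concentrations (10-fold or ½ log steps), then exposed 48 h. Cells were TCA-fixed, stained with 0.4% SRB and read at 515 nm. Percent growth was taken against time-zero and control; GI50, TGI and LC50 derived.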

MCF7 = assay: Growth inhibition of human MCF7 cells assessed as cell growth at 10^-4 M incubated for 48 hrs by sulforhodamine B assay; conditions: MCF7, 48 h, read-out: Activity
SK-MEL-2 = assay: Growth inhibition of human SK-MEL-2 cells assessed as cell growth at 10^-8 M incubated for 48 hrs by sulforhodamine B assay; conditions: SK-MEL-2, 48 h, read-out: Activity
SN12C = assay: Growth inhibition of human SN12C cells assessed as cell growth at 10^-6 M incubated for 48 hrs by sulforhodamine B assay; conditions: read-out: Activity
Malme-3M = assay: Growth inhibition of human MALME-3M cells assessed as cell growth at 10^-5 M incubated for 48 hrs by sulforhodamine B assay; conditions: read-out: Activity
KM12 = assay: Growth inhibition of human KM12 cells assessed as cell growth at 10^-5 M incubated for 48 hrs by sulforhodamine B assay; conditions: KM12, 48 h, read-out: Activity
MDA-MB-468 = assay: Growth inhibition of human MDA-MB-468 cells assessed as cell growth at 10^-7 M incubated for 48 hrs by sulforhodamine B assay; conditions: MDA-MB-468, 48 h, read-out: Activity
786-0 = assay: Growth inhibition of human 786-0 cells assessed as cell growth at 10 uM incubated for 48 hrs by sulforhodamine B assay; conditions: 786-0, 48 h, read-out: Activity
Outline: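 One-dose screen at 10 µM final. Cells are plated at 5,000–40,000 per well according to doubling time and preincubated 24 h at 37 °C, 5% CO₂. Compound (DMSO stock diluted in medium with 50 µg/ml gentamicin) is then added for 48 h. Growth percent is read by sulforhodamine B staining, absorbance at 515 nm.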

[8] = Growth inhibition of human UO31 cells assessed as cell growth at 10^-5 M incubated for 48 hrs by sulforhodamine B assay; conditions: UO-31, 48 h, read-out: Activity
EKVX = assay: Growth inhibition of human EKVX cells assessed as cell growth at 10^-5 M incubated for 48 hrs by sulforhodamine B assay; conditions: read-out: Activity; outline: as §1
U-251 = assay: Growth inhibition of human U251 cells incubated for 48 hrs by sulforhodamine B assay; conditions: U-251, 48 h
Outline: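 Cells were plated at 5,000–40,000 per well according to doubling time and preincubated 24 h at 37 °C in 5% CO2; time-zero plates were then TCA-fixed. Five concentrations (10-fold or ½-log dilutions, DMSO stock) were incubated 48 h. Cells were TCA-fixed, stained with 0.4% SRB and read at 515 nm. GI50 was taken where [(Ti−Tz)/(C−Tz)]×100 = 50.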

NCI-H322M = assay: Growth inhibition of human NCI-H322M cells assessed as cell growth at 10^-8 M incubated for 48 hrs by sulforhodamine B assay; conditions: read-out: Activity
[9] = Growth inhibition of human PC3 cells assessed as cell growth at 10 uM incubated for 48 hrs by sulforhodamine B assay; conditions: PC-3, 48 h, read-out: Activity
[10] = Growth inhibition of human HCT15 cells assessed as cell growth at 10^-8 M incubated for 48 hrs by sulforhodamine B assay; conditions: HCT-15, 48 h, read-out: Activity; outline: as §1
[11] = Growth inhibition of human Hs 578T cells assessed as cell growth at 10^-5 M incubated for 48 hrs by sulforhodamine B assay; conditions: read-out: Activity
[12] = Growth inhibition of human RXF393 cells assessed as cell growth at 10^-5 M incubated for 48 hrs by sulforhodamine B assay; conditions: RXF 393, 48 h, read-out: Activity
M14 = assay: Growth inhibition of human M14 cells assessed as cell growth at 10^-8 M incubated for 48 hrs by sulforhodamine B assay; conditions: M14, 48 h, read-out: Activity
NCI-H460 = assay: Growth inhibition of human NCI-H460 cells assessed as cell growth at 10 uM incubated for 48 hrs by sulforhodamine B assay; conditions: NCI-H460, 48 h, read-out: Activity
[13] = Growth inhibition of human Hs 578T cells assessed as cell growth at 10 uM incubated for 48 hrs by sulforhodamine B assay; conditions: read-out: Activity
[14] = Growth inhibition of human SKOV3 cells assessed as cell growth at 10^-6 M incubated for 48 hrs by sulforhodamine B assay; conditions: SK-OV-3, 48 h, read-out: Activity
[15] = read-out: LC50 (the source's name)
[16] = read-out: pLC50 (the source's name) (converted)

Row | Structure (SMILES) | growth at 0.1 µM [1] [%] | growth at 100 µM (HT-29) [%] | growth at 10 µM [2] [%] | growth at 0.1 µM [3] [%] | growth at 100 µM [4] [%] | growth at 0.01 µM [5] [%] | growth at 10 µM [6] [%] | growth at 0.1 µM [7] [%] | growth at 100 µM (MCF7) [%] | growth at 0.01 µM (SK-MEL-2) [%] | growth at 1 µM (SN12C) [%] | growth at 10 µM (Malme-3M) [%] | growth at 10 µM (KM12) [%] | growth at 0.1 µM (MDA-MB-468) [%] | growth at 10 µM (786-0) [%] | growth at 10 µM [8] [%] | growth at 10 µM (EKVX) [%] | GI50 (U-251; read-out: GI50) [µM] | TGI (U-251; read-out: TGI) [µM] | GI50 (U-251; read-out: pGI50 (converted)) [µM] | other results
1 | c1ccc(-c2nc(Nc3ccc(-c4nc5ccccc5[nH]4)cc3)nc(N3CCOCC3)n2)cc1 | 100 | -76 | -27.8 | 106 | -75 | 99 | -73.4 | 97 | -52 | 105 | 85 | -73 | -84 | 112 | -88.9 | -78 | -70 | 0.535 | 1.76 | 0.537 | CC50 (U-251; [15]): 4.89 µM; CC50 (U-251; [16]): 4.9 µM; TGI (U-251; read-out: pTGI (converted)): 1.78 µM; growth at 0.01 µM (NCI-H322M): 95%; growth at 10 µM [9]: -35.5%; growth at 0.01 µM [10]: 96%; growth at 10 µM [11]: -22%; growth at 10 µM [12]: -63%; growth at 0.01 µM (M14): 102%; growth at 10 µM (NCI-H460): -67.2%; growth at 10 µM [13]: -39.9%; growth at 1 µM [14]: 104%
2 | Fc1ccc(-c2nc(Nc3ccc(-c4nc5ccccc5[nH]4)cc3)nc(N3CCOCC3)n2)cc1 | 97 | -43 | 38.5 | 105 | -31 | 91 | 5.15 | 95 | 1 | 103 | 89 | -71 | -28 | 106 | -60 | -30 | 3 | 2.04 | 13.6 | 2.04 | CC50 (U-251; [15]): > 100 µM; CC50 (U-251; [16]): > 100 µM; TGI (U-251; read-out: pTGI (converted)): 13.5 µM; growth at 0.01 µM (NCI-H322M): 101%; growth at 10 µM [9]: 2.31%; growth at 0.01 µM [10]: 97%; growth at 10 µM [11]: -13%; growth at 10 µM [12]: -37%; growth at 0.01 µM (M14): 97%; growth at 10 µM (NCI-H460): 0.13%; growth at 10 µM [13]: -11.9%; growth at 1 µM [14]: 101%
3 | Clc1ccc(-c2nc(Nc3ccc(-c4nc5ccccc5[nH]4)cc3)nc(N3CCOCC3)n2)cc1 | 93 | -42 | -94 | 101 | -16 | 93 | -95.6 | 93 | -17 | 99 | 47 | -78 | -81 | 112 | -94.5 | -86 | -80 | 0.215 | 0.442 | 0.214 | TGI (U-251; read-out: pTGI (converted)): 0.447 µM; growth at 0.01 µM (NCI-H322M): 96%; growth at 10 µM [9]: -93.5%; growth at 0.01 µM [10]: 96%; growth at 10 µM [11]: -47%; growth at 10 µM [12]: -79%; growth at 0.01 µM (M14): 94%; growth at 10 µM (NCI-H460): -80.3%; growth at 10 µM [13]: -40.2%; growth at 1 µM [14]: 102%
4 | c1ccc2[nH]c(-c3ccc(Nc4nc(N5CCCCC5)nc(N5CCOCC5)n4)cc3)nc2c1 | 95 | -46 | 39 | 98 | -18 | 96 | 10.9 | 105 | -5 | 97 | 100 | -80 | -2 | 100 | -57.3 | -35 | 5 | 2.18 | 10 | 2.19 | CC50 (U-251; [15]): 76.8 µM; CC50 (U-251; [16]): 77.6 µM; TGI (U-251; read-out: pTGI (converted)): 10 µM; growth at 0.01 µM (NCI-H322M): 90%; growth at 10 µM [9]: 12.4%; growth at 0.01 µM [10]: 95%; growth at 10 µM [11]: -6%; growth at 10 µM [12]: -43%; growth at 0.01 µM (M14): 95%; growth at 10 µM (NCI-H460): 0.81%; growth at 10 µM [13]: -12.6%; growth at 1 µM [14]: 102%
